{"source": "ChEMBL document CHEMBL4152262", "about": "“Design, synthesis and evaluation of novel multi-target-directed ligands for treatment of Alzheimer's disease based on coumarin and lipoic acid scaffolds” (Eur J Med Chem, 2018)", "key": {"[1]": {"assay": "Metal chelating activity assessed as compound-Al3+ complex formation at 20 uM after 30 mins by UV-visible spectrophotometric analysis", "summary_of_the_method": "(§1)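 Compound (final 20 µM in methanol) mixed with metal salt (CuCl2, FeSO4, ZnCl2, AlCl3, MgCl2 or CaCl2, final 20 µM in methanol). After 30 min at room temperature, UV spectra recorded from 200 to 500 nm in 1-cm quartz cells on a dual-beam spectrophotometer.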"}, "[2]": {"target": "Amyloid-beta precursor protein (Homo sapiens) (UniProt P05067)", "sequence (P05067 whole entry)": "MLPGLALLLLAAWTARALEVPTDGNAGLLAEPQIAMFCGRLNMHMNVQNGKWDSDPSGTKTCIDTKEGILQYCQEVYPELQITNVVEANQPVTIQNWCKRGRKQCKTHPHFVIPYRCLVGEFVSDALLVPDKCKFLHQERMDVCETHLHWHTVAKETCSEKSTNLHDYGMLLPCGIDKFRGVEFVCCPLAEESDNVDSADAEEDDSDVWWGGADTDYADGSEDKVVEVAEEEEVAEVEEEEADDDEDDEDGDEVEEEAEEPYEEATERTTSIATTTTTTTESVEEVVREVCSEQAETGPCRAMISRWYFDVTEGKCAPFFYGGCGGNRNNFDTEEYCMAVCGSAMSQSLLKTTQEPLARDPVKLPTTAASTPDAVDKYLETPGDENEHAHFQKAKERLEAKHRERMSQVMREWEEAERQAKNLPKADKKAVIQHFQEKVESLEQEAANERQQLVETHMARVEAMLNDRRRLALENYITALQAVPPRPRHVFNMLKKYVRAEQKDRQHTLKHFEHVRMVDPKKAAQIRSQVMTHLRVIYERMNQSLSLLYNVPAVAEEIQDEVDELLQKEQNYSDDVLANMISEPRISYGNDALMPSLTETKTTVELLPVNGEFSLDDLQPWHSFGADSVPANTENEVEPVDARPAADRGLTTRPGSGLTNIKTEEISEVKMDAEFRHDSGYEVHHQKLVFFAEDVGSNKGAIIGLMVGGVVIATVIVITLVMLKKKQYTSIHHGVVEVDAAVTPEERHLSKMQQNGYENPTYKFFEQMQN", "assay": "Potency index, ratio of compound effect to rifampicin effect for inhibition of amyloid beta (1 to 42) (unknown origin) self-induced aggregation at 100 uM"}, "[3]": {"assay": "Metal chelating activity assessed as compound-Fe2+ complex formation at 20 uM after 30 mins by UV-visible spectrophotometric analysis", "summary_of_the_method": "as §1"}, "PC-12 [4]": {"tested_on": "PC-12", "assay": "Inhibition of H2O2-induced ROS generation in rat PC12 cells assessed as intracellular ROS level at 1 uM preincubated for 6 hrs followed by H2O2 addition measured after 18 hrs by DCFH-DA staining based fluorimetric method relative to control", "type": "functional", "set-up": "scale not given: the % may be the effect or the level left", "summary_of_the_method": "(§2)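 PC12 cells at 1×10^4/well in RPMI with 10% FBS and penicillin/streptomycin, 24 h at 37 °C, 5% CO2. Test samples (1, 5, 10, 50 µM; ≤0.5% DMSO) for 6 h, PBS wash, then H2O2 150 µM for 18 h. Loaded with 10 µM DCFH-DA for 30 min at 37 °C in the dark, washed twice. DCF fluorescence read at ex 485/em 528 nm as % of untreated control. Three independent experiments, mean ± SEM.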"}, "Acetylcholinesterase [5]": {"target": "T1, Acetylcholinesterase (Electrophorus electricus, UniProt O42275)", "T1 sequence (O42275 whole entry)": "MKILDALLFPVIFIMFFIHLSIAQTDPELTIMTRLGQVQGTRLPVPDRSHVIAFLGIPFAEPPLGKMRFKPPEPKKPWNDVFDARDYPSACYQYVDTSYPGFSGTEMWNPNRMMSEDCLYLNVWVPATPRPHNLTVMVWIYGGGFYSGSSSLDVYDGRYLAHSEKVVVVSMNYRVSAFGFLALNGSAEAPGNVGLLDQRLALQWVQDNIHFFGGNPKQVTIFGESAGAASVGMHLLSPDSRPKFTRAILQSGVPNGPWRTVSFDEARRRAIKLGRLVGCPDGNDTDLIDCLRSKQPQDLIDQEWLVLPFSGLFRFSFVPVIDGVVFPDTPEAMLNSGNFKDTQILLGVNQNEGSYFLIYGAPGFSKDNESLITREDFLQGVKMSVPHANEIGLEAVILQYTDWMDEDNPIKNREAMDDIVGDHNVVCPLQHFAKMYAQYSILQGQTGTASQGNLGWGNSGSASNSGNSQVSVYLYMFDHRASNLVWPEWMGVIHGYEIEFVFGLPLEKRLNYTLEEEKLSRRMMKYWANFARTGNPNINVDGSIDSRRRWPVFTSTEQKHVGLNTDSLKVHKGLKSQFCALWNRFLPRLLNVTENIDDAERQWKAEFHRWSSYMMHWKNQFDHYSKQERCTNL", "assay": "Inhibition of electric eel AChE using acetylthiocholine iodide as substrate pretreated for 5 mins followed by substrate addition by Ellman's method"}, "PC-12 [6]": {"tested_on": "PC-12", "assay": "Neuroprotection against H2O2-induced cell death in rat PC12 cells assessed as cell viability at 20 uM preincubated for 3 hrs followed by H2O2 stimulation measured after 2 hrs by MTT assay (reference value: 25.2 to 41.8%)", "type": "functional", "details": "read-out: Activity"}, "PC-12 [7]": {"tested_on": "PC-12", "assay": "Neuroprotection against H2O2-induced cell death in rat PC12 cells assessed as cell viability at 10 uM preincubated for 3 hrs followed by H2O2 stimulation measured after 2 hrs by MTT assay (reference value: 25.2 to 41.8%)", "type": "functional", "details": "read-out: Activity"}, "[8]": {"target": "Acetylcholinesterase (Electrophorus electricus) (UniProt O42275)", "sequence (O42275 24-633 limits assumed)": "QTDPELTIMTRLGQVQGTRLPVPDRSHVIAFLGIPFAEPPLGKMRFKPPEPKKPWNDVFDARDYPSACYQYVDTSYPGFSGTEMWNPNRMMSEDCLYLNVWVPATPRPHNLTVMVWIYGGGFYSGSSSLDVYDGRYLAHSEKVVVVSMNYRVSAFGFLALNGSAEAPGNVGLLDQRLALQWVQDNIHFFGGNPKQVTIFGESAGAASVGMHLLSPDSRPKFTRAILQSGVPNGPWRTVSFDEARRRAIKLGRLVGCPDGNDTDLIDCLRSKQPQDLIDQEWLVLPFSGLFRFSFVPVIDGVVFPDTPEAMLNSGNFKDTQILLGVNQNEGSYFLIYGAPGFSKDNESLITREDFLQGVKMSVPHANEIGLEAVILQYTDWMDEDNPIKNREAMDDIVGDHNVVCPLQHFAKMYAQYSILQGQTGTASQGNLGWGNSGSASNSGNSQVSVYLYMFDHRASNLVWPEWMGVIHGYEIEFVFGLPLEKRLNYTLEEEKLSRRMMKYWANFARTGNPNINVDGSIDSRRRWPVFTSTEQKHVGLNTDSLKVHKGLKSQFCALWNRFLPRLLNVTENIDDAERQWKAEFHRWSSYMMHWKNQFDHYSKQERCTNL", "assay": "Mixed-type inhibition of electric eel AChE using varying levels of acetylthiocholine iodide as substrate pretreated for 5 mins followed by substrate addition by Lineweaver-Burk plot analysis", "summary_of_the_method": "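Electric eel AChE (5 IU/mL) by Ellman method in 0.1 M phosphate buffer pH 8.0 with DTNB. Inhibitor was preincubated 5 min, then acetylthiocholine iodide was added at different concentrations. Absorbance followed at 412 nm. Inhibition type from reciprocal Lineweaver-Burk plots; Ki from a secondary replot of slope vs inhibitor concentration.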"}, "Acetylcholinesterase [9]": {"target": "T1, Acetylcholinesterase", "assay": "Non-competitive inhibition of electric eel AChE using varying levels of acetylthiocholine iodide as substrate pretreated for 5 mins followed by substrate addition by Lineweaver-Burk plot analysis"}, "PC-12 [10]": {"tested_on": "PC-12", "assay": "Inhibition of H2O2-induced ROS generation in rat PC12 cells assessed as intracellular ROS level at 50 uM preincubated for 6 hrs followed by H2O2 addition measured after 18 hrs by DCFH-DA staining based fluorimetric method relative to control", "type": "functional", "set-up": "scale not given: the % may be the effect or the level left", "summary_of_the_method": "as §2"}, "PC-12 [11]": {"tested_on": "PC-12", "assay": "Neuroprotection against H2O2-induced cell death in rat PC12 cells assessed as cell viability at 0.1 uM preincubated for 3 hrs followed by H2O2 stimulation measured after 2 hrs by MTT assay (reference value: 25.2 to 41.8%)", "type": "functional", "details": "read-out: Activity"}, "PC-12 [12]": {"tested_on": "PC-12", "assay": "Neuroprotection against H2O2-induced cell death in rat PC12 cells assessed as cell viability at 1 uM preincubated for 3 hrs followed by H2O2 stimulation measured after 2 hrs by MTT assay (reference value: 25.2 to 41.8%)", "type": "functional", "details": "read-out: Activity"}, "[13]": {"assay": "Metal chelating activity assessed as compound-Ca2+ complex formation at 20 uM after 30 mins by UV-visible spectrophotometric analysis", "summary_of_the_method": "as §1"}, "[14]": {"target": "Amyloid-beta precursor protein (Homo sapiens) (UniProt P05067)", "assay": "Potency index, ratio of compound effect to donepezil effect for inhibition of amyloid beta (1 to 42) (unknown origin) self-induced aggregation at 100 uM"}, "PC-12 [15]": {"tested_on": "PC-12", "assay": "Inhibition of H2O2-induced ROS generation in rat PC12 cells preincubated for 6 hrs followed by H2O2 addition measured after 18 hrs by DCFH-DA staining based fluorimetric method", "type": "functional, cell-based", "summary_of_the_method": "as §2"}, "SH-SY5Y": {"tested_on": "SH-SY5Y", "assay": "Neuroprotection against H2O2-induced cell death in human SH-SY5Y cells assessed as cell viability at 10 uM preincubated for 3 hrs followed by H2O2 addition measured after 24 hrs by MTT assay relative to control", "type": "functional", "details": "read-out: Activity", "summary_of_the_method": "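SH-SY5Y cells grown in DMEM with 10% FBS, 1% L-glutamine and antibiotics, 5×10^3/well. Compound (10 or 50 µM) for 3 h before 250 µM H2O2, then 24 h incubation. MTT read at 570 nm after DMSO solubilization. Viability as blank-corrected % of untreated control; three independent experiments, mean ± SEM.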"}, "PC-12 [16]": {"tested_on": "PC-12", "assay": "Neuroprotection against H2O2-induced cell death in rat PC12 cells assessed as increase in cell viability preincubated for 3 hrs followed by H2O2 stimulation measured after 2 hrs by MTT assay", "type": "functional, cell-based"}, "[17]": {"assay": "Metal chelating activity assessed as compound-Zn2+ complex formation at 20 uM after 30 mins by UV-visible spectrophotometric analysis", "summary_of_the_method": "as §1"}, "[18]": {"assay": "Inhibition of soybean 15-LOX assessed as reduction in conversion of linoleic acid to 13-hydroperoxylinoleic acid by spectrophotometric method", "set-up": "species or system Glycine max", "summary_of_the_method": "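Soybean lipoxygenase type 1-B (final 167 U/mL) with compound (DMSO stock diluted in 0.1 M phosphate buffer pH 8) and linoleic acid (134 mM in ethanol) at room temperature. Formation of 13-hydroperoxylinoleic acid followed spectrophotometrically at 234 nm.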"}, "[19]": {"assay": "Metal chelating activity assessed as compound-Cu2+ complex formation at 20 uM after 30 mins by UV-visible spectrophotometric analysis", "summary_of_the_method": "as §1"}, "PC-12 [20]": {"tested_on": "PC-12", "assay": "Cytotoxicity against rat PC12 cells assessed as effect on cell viability at 1 to 50 uM by MTT assay", "type": "cell-based", "details": "pc-12, 50 µM"}, "[21]": {"assay": "Metal chelating activity assessed as mole fraction of compound required to show 2:1 stoichiometry for compound-Cu2+ complex at 40 uM after 30 mins by UV titration method", "summary_of_the_method": "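Molar ratio method: 2.5 mL of 40 µM ligand in methanol titrated with CuCl2 (1000 µM in methanol) in 0.01 mL steps. Absorbance at 365 nm plotted against mole fraction; stoichiometry read from where the two straight lines cross.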"}, "PC-12 [22]": {"tested_on": "PC-12", "assay": "Inhibition of H2O2-induced ROS generation in rat PC12 cells assessed as intracellular ROS level at 5 uM preincubated for 6 hrs followed by H2O2 addition measured after 18 hrs by DCFH-DA staining based fluorimetric method relative to control", "type": "functional", "set-up": "scale not given: the % may be the effect or the level left", "summary_of_the_method": "as §2"}}, "note": "Calls of active or inactive are those of the source. No cut-off for these calls is given here.", "data": [{"smiles": "COc1ccc(-c2cc3ccc(OCCCn4cc(CNC(=O)CCCCC5CCSS5)nn4)cc3oc2=O)cc1OC", "note": "(stereo not drawn)", "values": [{"measurement": "Activity", "setting": "[1]", "value": "inactive"}, {"measurement": "Ratio", "setting": "[2]", "value": 2}, {"measurement": "Activity", "setting": "[3]", "value": "Active"}, {"measurement": "Activity", "setting": "PC-12 [4]", "value": 88.84, "unit": "%"}, {"measurement": "IC50", "setting": "Acetylcholinesterase [5]", "value": 16.4, "unit": "µM"}, {"measurement": "viability at 20 µM", "setting": "PC-12 [6]", "value": 45.6, "unit": "%"}, {"measurement": "viability at 10 µM", "setting": "PC-12 [7]", "value": 43.5, "unit": "%"}, {"measurement": "inhibition", "setting": "[8]", "value": "Active"}, {"measurement": "Ki", "setting": "Acetylcholinesterase [9]", "value": 6.91, "unit": "µM"}, {"measurement": "Activity", "setting": "PC-12 [10]", "value": 91.6, "unit": "%"}, {"measurement": "viability at 0.1 µM", "setting": "PC-12 [11]", "value": 36.4, "unit": "%"}, {"measurement": "viability at 1 µM", "setting": "PC-12 [12]", "value": 39.3, "unit": "%"}, {"measurement": "Activity", "setting": "[13]", "value": "inactive"}, {"measurement": "Ratio", "setting": "[14]", "value": 2}, {"measurement": "inhibition", "setting": "PC-12 [15]", "value": "Dose-dependent effect"}, {"measurement": "viability at 10 µM", "setting": "SH-SY5Y", "value": 64, "unit": "%"}, {"measurement": "Activity", "setting": "PC-12 [16]", "value": "Dose-dependent effect"}, {"measurement": "Activity", "setting": "[17]", "value": "inactive"}, {"measurement": "IC50", "setting": "[18]", "value": "> 100", "unit": "µM"}, {"measurement": "Activity", "setting": "[19]", "value": "Active"}, {"measurement": "Activity", "setting": "PC-12 [20]", "value": "Non-Toxic"}, {"measurement": "Activity", "setting": "[21]", "value": 0.5, "unit": "molar ratio"}, {"measurement": "Activity", "setting": "PC-12 [22]", "value": 79.32, "unit": "%"}]}]}
